This note sets out measurements from ChEMBL document CHEMBL1135743 (J Med Chem, 2002).

The target in test [1] is T1, Adenosine receptor A1 (Homo sapiens, UniProt P30542).
T1 sequence (P30542 whole entry): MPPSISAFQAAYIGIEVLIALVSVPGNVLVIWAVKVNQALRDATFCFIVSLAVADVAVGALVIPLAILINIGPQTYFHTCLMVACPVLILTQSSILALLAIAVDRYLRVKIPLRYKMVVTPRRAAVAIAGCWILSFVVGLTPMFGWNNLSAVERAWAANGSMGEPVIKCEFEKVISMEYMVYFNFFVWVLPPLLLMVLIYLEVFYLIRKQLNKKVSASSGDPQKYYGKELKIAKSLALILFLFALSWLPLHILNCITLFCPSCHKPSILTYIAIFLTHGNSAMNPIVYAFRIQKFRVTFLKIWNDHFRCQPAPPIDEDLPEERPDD
Put plainly: Displacement of [3H]DPCPX from CHO cell membrane expressing human Adenosine A1 receptor. In kind it is cell membranes. In general terms: Loss of bound radioactivity is the signal in a displacement assay; it reports binding, not function.

Test [2] deals with T2, Adenosine receptor A3 (Homo sapiens, UniProt P0DMS8).
T2 sequence (P0DMS8 whole entry): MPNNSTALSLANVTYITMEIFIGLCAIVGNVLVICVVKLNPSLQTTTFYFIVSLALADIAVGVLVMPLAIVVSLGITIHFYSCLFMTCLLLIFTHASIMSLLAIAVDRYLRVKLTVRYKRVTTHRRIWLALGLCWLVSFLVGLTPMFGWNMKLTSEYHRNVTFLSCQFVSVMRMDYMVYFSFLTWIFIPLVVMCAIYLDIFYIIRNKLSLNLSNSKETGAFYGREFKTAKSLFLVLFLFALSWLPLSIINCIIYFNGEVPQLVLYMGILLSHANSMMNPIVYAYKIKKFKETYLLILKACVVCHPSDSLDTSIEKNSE
The experiment in a line: Ability to displace [125I]- AB-MECA from HEK 293 cell membrane expressing the human Adenosine A3 receptor. In kind it is cell membranes, HEK293.

For test [3], the target named is T3, Adenosine receptor A2a (Homo sapiens, UniProt P29274). Put plainly: Ability to displace [3H]- ZM-241385 from CHO cell membrane expressing the human Adenosine A2A receptor at a concentration of 10 uM. In kind it is cell membranes.
The target in test [4] is T4, Adenosine receptor A1 (Homo sapiens) (UniProt P30542).
T4 sequence (whole entry): T1 sequence (P30542 whole entry)
Put plainly: Ability to displace [3H]- DPCPX from CHO cell membrane expressing the human Adenosine A1 receptor at a concentration of 10 uM. In kind it is cell membranes.

The target in test [5] is T3, Adenosine receptor A2a. Put plainly: Displacement of [3H]ZM-241,385 from CHO cell membrane expressing human Adenosine A2A receptor. It counts as cell membranes. The gist of the method:
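Membranes from CHO cells expressing human A2A, with adenosine deaminase 2 IU/mL added. Incubation used 2.0 nM (final) [3H]ZM241385 in 50 mM Tris/HCl pH 7.4 for 2 h at 25 °C. Nonspecific binding was set with 100 µM CPA. GF/B filtration, four ice-cold washes, scintillation counting. Ligands were dissolved in DMSO stocks.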

Test [6] addresses T5, Adenosine receptor A3 (Homo sapiens) (UniProt P0DMS8).
T5 sequence (whole entry): T2 sequence (P0DMS8 whole entry)
The experiment in a line: Displacement of [125I]AB-MECA from HEK293 cell membrane expressing human Adenosine A3 receptor at 10 uM. It counts as cell membranes.

Test [7] has as its target T3, Adenosine receptor A2a. Put plainly: Displace [3H]ZM-241385 from CHO cell membrane expressing human Adenosine A2A receptor at 10 uM. In kind it is cell membranes.
The target in test [8] is T4, Adenosine receptor A1 (Homo sapiens). The experiment in a line: Displacement of [3H]DPCPX from CHO cell membrane expressing human Adenosine A1 receptor at 10 uM. It counts as cell membranes.
Test [9] has the same target. The experiment in a line: Displacement of [3H]- DPCPX from CHO cell membrane expressing human Adenosine A1 receptor. It counts as cell membranes. The gist of the method:
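Membranes from CHO cells stably expressing human A1, resuspended in 50 mM Tris/HCl pH 7.4 with adenosine deaminase 2 IU/mL. Incubated with 1.6 nM (final) [3H]DPCPX in 50 mM Tris/HCl pH 7.4 for 1 h at 25 °C. Nonspecific binding was set with 10 µM CPA. Filtration over GF/B, three ice-cold washes, then liquid scintillation counting. Ligand stocks were in DMSO.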

T3 sequence (P29274 whole entry): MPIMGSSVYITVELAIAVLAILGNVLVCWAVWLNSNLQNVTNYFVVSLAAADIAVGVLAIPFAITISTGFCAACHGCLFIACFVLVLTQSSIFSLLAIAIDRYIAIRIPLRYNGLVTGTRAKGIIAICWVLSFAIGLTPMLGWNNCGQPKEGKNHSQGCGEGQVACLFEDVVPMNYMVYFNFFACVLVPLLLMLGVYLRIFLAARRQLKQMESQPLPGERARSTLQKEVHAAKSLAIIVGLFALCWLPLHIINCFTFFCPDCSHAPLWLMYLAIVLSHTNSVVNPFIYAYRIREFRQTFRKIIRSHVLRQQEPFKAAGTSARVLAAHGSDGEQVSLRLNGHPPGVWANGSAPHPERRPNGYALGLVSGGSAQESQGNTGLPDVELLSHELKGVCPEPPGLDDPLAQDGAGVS

What is called Ki is a measure of affinity in units of concentration, obtained from inhibition or displacement. Low readings indicate a stronger hold on the target, high ones a looser hold on the target. Regarding `CCCn1c(=O)c2c(nc3cc(OC)ccn32)n(Cc2ccccc2)c1=O`, the inhibitory constant (Ki) amounted to 0.179 µM in [1] and 0.01 µM in [2]. Besides, in test [3], the Displacement came to 44%.
With `CCCn1c(=O)c2c(nc3cc(-c4ccccc4)ccn32)n(Cc2ccccc2)c1=O`, the Displacement in test [4] was determined as 25%; in test [3] it was 8%.
As to `CCCn1c(=O)c2c(nc3ccccn32)n(Cc2cccc(C)c2)c1=O`, the Displacement in test [4] came out at 44%; in [3], 35%. In test [2], this molecule gave a Ki of 0.068 µM.
For the molecule `COc1ccc(Cn2c(=O)c3c(nc4ccccn43)n(Cc3ccccc3)c2=O)cc1`, the Displacement in test [4] amounted to 25%; in test [3], 16%. The affinity in [2], expressed as Ki, was 0.213 µM.
As to `C#CCn1c(=O)c2c(nc3ccccn32)n(Cc2ccccc2)c1=O`, the inhibition constant (Ki) in test [1] is 0.124 µM; in [5] it was 0.096 µM; in test [2], 0.014 µM.
On to `O=c1[nH]c(=O)n(Cc2ccccc2)c2nc3cc(-c4ccccc4)ccn3c12`, for which the figures for the Displacement in test [4] and in [3] were 11% and 0%, respectively. For the same molecule, the affinity in test [2] corresponds to a Ki of 0.2 µM.
In the case of `NCCCn1c(=O)c2c(nc3ccccn32)n(Cc2ccccc2)c1=O`, the Displacement worked out at 7% in test [4], 6% in test [6] and 11% in test [3].
With `CC(C)(C)c1ccn2c(c1)nc1c2c(=O)[nH]c(=O)n1Cc1ccccc1`, the Displacement is 53% in [4] and 23% in [3]. Affinity in [2] was put at a Ki of 0.555 µM.
`CCCn1c(=O)c2c(nc3ccccn32)n(C)c1=O`: the Ki was 2.1 µM in test [1] and 3.02 µM in [2]. In addition, the Displacement in test [7] turned out to be 49%.
As for `COC(=O)/C=C/Cn1c(=O)c2c(nc3ccccn32)n(Cc2ccccc2)c1=O`, the Displacement in test [7] is 12%; in test [8] it was 1%. Further, the inhibition constant Ki in test [2] was 1.13 µM.
As to `O=c1c2c(nc3ccccn32)n(Cc2ccccc2)c(=O)n1CC1CC1`, the Ki in [5] worked out at 0.242 µM; in test [2] it was 0.0042 µM. Besides, the Displacement in test [4] was determined as 40.9%.
Regarding `CCCn1c(=O)c2c(nc3cc(C(C)(C)C)ccn32)n(Cc2ccccc2)c1=O`, the Ki in test [1] came out at 1.46 µM; in test [5] it was 0.385 µM; in test [2] it was 0.95 µM.
On to `CCCn1c(=O)c2c(nc3ccccn32)n(Cc2ccccc2)c1=O`, for which the affinity in [5] corresponds to a Ki of 0.119 µM.
In the case of `C=CCn1c(=O)c2c(nc3ccccn32)n(Cc2ccccc2)c1=O`, the Ki was found to be 0.042 µM in test [1], 0.161 µM in test [5] and 0.005 µM in test [2].
Take `CCCn1c(=O)c2c(nc3ccccn32)n(Cc2ccc(OC)cc2)c1=O`: the Ki in test [1] amounted to 0.083 µM; in test [2], 0.0083 µM. For the same molecule, the Displacement in test [3] was found to be 40%.
Take `CCn1c(=O)c2c(nc3ccccn32)n(Cc2ccccc2)c1=O`: the Ki amounted to 0.325 µM in test [1], 0.584 µM in test [5] and 0.036 µM in test [2].
For the molecule `CC(C)Cn1c(=O)c2c(nc3ccccn32)n(Cc2ccccc2)c1=O`, the Ki in test [1] was determined as 0.028 µM; in test [2], 0.0063 µM. The Displacement in test [3] was found to be 40%.
Consider `O=c1c2c(nc3ccccn32)n(Cc2ccccc2)c(=O)n1Cc1ccccc1`, for which the Ki stood at 25.8 µM in [5] and 0.077 µM in [2]. This molecule also showed a Displacement in [4] of 20%.
`O=c1[nH]c(=O)n(Cc2ccccc2)c2nc3ccccn3c12`: the Displacement was 47% in test [4] and 32% in [3]. The same molecule displayed a Ki in [2] of 0.37 µM.
With `COc1ccn2c(c1)nc1c2c(=O)[nH]c(=O)n1Cc1ccccc1`, the Displacement in [4] came out at 49%; in test [3], 10%. The Ki in test [2] is 0.21 µM.
For the molecule `O=c1c2c(nc3ccccn32)n(Cc2ccccc2)c(=O)n1CC1CCCCC1`, the Displacement in [9] amounted to 21%; in test [3] it was 22%. The molecule further yielded a Ki in [2] of 0.114 µM.
